Calls of active or inactive are those of the source. The rule behind the calls is not given here.
Tests used:
[1] = Cytotoxicity against human KB cells by Alamar blue assay; format: cell-based; conditions: read-out: ED50 (the source's name)
Method in brief: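 Human oral pharyngeal carcinoma KB cells; Alamar Blue read-out with podophyllotoxin positive control; ED50 calculated relative to blanks and untreated controls.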

[2] = Inhibition of Plasmodium falciparum thioredoxin reductase in presence of 34 uM thioredoxin 2 substrate
Method in brief: (§1)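 Direct assay at 25 °C, NADPH oxidation at 340 nm, 100 μM NADPH, 1% DMSO; six to eight inhibitor levels 0–100 μM, duplicate. TR: 100 μM TS2, 100 mM phosphate pH 7.0. GR (human): 500 or 50 μM GSSG, 100 mM potassium phosphate pH 7.0, 200 mM KCl. P. falciparum TrxR: 34 μM D. melanogaster thioredoxin-2, 100 mM phosphate pH 7.4, 2 mM EDTA.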

[3] = Inhibition of Plasmodium falciparum thioredoxin reductase after 5 min pre-incubation with NADPH in presence of 34 uM thioredoxin 2 substrate
Method in brief: (§2)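 Enzyme (T. cruzi TR, human GR or P. falciparum TrxR) preincubated 5 min at 25 °C with 160 μM NADPH and 0–20 μM inhibitor, 2% DMSO, 50 μL; 5 μL aliquot into respective standard assay with substrate at 5× Km (100 μM TS2, 500 μM GSSG, 34 μM thioredoxin-2), residual activity at 340 nm.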

[4] = tested on: Leishmania donovani; experiment: Antiparasitic activity against Leishmania donovani MHOM/ET/67/HU3 intracellular amastigotes; format: functional; conditions: read-out: ED50 (the source's name)
[5] = tested on: Trypanosoma brucei rhodesiense; experiment: Antiparasitic activity against Trypanosoma brucei rhodesiense STIB900 blood stream form; format: functional; conditions: read-out: ED50 (the source's name)
Method in brief: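 Bloodstream-form parasites treated for 3 days; viability by tetrazolium salt colorimetric assay with pentamidine isethionate reference; ED50 derived by sigmoidal regression.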

[6] = tested on: Trypanosoma cruzi; experiment: Antiparasitic activity against Trypanosoma cruzi MHOM/CL/00/Tulahuan-LacZ intracellular amastigotes; format: functional; conditions: read-out: ED50 (the source's name)
[7] = tested on: Plasmodium falciparum; experiment: Antiparasitic activity against chloroquine-sensitive Plasmodium falciparum 3D7 in erythrocytes; format: functional; conditions: read-out: ED50 (the source's name)
[8] = Toxicity in macrophages at >=156 uM; format: cell-based; conditions: human, macrophage
[9] = target: Trypanothione reductase (Trypanosoma cruzi) (UniProt P28593); experiment: Inhibition of reduced Trypanosoma cruzei trypanothione reductase at freshly prepared 100 uM
Method in brief: (§3)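 Recombinant T. cruzi TR (0.5 μM) preincubated at 25 °C with inhibitor, with or without 200 μM NADPH, in 40 mM HEPES, 1 mM EDTA, pH 7.5; 5 μL aliquots taken over time into standard assay (100 μM NADPH, 110 μM TS2, A340 decrease). Inhibitor from fresh or stored DMSO stock (stored at 4 °C); half-time at 100 μM. Controls: enzyme+NADPH+DMSO, enzyme+inhibitor without NADPH.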

[10] = target: T1, Trypanothione reductase (Trypanosoma cruzi, UniProt P28593); experiment: Inhibition of Trypanosoma cruzi trypanothione reductase in presence of 100 uM TS2 substrate; method in brief: as §1
[11] = target: T1, Trypanothione reductase; experiment: Inhibition of Trypanosoma cruzi trypanothione reductase after 5 mins pre-incubation with NADPH in presence of 100 uM TS2 substrate; method in brief: as §2
[12] = target: T2, Glutathione reductase, mitochondrial (Homo sapiens, UniProt P00390); experiment: Inhibition of human glutathione reductase in presence of 500 uM GSSG substrate; method in brief: as §1
T2 sequence (P00390 whole entry): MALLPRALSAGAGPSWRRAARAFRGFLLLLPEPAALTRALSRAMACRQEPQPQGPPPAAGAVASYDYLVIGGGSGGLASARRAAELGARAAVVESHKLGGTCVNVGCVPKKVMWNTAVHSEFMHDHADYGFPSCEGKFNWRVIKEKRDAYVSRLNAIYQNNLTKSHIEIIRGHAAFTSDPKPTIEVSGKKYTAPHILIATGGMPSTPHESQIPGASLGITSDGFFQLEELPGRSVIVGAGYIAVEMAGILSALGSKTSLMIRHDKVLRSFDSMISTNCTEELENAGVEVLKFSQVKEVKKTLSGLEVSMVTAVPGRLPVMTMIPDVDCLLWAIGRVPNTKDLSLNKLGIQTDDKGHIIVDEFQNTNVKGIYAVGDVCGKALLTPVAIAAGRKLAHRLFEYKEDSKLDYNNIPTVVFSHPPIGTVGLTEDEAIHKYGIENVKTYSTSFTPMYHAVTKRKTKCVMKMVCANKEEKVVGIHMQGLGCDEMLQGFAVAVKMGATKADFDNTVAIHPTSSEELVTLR

[13] = target: T2, Glutathione reductase, mitochondrial; experiment: Inhibition of human glutathione reductase in presence of 50 uM GSSG substrate; method in brief: as §1
[14] = target: T2, Glutathione reductase, mitochondrial; experiment: Inhibition of human glutathione reductase after 5 mins pre-incubation with NADPH in presence of 500 uM GSSG substrate; method in brief: as §2
[15] = target: Trypanothione reductase (Trypanosoma cruzi) (UniProt P28593); experiment: Inhibition of Trypanosoma cruzei reduced trypanothione reductase at 100 uM; method in brief: as §3
[16] = target: Trypanothione reductase (Trypanosoma cruzi) (UniProt P28593); experiment: Inactivation of Trypanosoma cruzei trypanothione reductase at 200 uM; method in brief: as §3
[17] = target: Trypanothione reductase (Trypanosoma cruzi) (UniProt P28593); experiment: Inhibition of Trypanosoma cruzei reduced trypanothione reductase at 5 uM freshly prepared compound within less than 5 mins; method in brief: as §3
[18] = target: Trypanothione reductase (Trypanosoma cruzi) (UniProt P28593); experiment: Inhibition of Trypanosoma cruzei trypanothione reductase at 5 uM stored compound within 5 mins; method in brief: as §3
[19] = target: Trypanothione reductase (Trypanosoma cruzi) (UniProt P28593); experiment: Inactivation of Trypanosoma cruzei reduced trypanothione reductase at 100 uM freshly prepared compound; design: scale not given: the % may be the effect or the level left; method in brief: as §3
[20] = target: Trypanothione reductase (Trypanosoma cruzi) (UniProt P28593); experiment: Inactivation of Trypanosoma cruzei reduced trypanothione reductase at 100 uM stored compound; design: scale not given: the % may be the effect or the level left; method in brief: as §3

Chain of Trypanothione reductase (Trypanosoma cruzi) (P28593 whole entry, looked up): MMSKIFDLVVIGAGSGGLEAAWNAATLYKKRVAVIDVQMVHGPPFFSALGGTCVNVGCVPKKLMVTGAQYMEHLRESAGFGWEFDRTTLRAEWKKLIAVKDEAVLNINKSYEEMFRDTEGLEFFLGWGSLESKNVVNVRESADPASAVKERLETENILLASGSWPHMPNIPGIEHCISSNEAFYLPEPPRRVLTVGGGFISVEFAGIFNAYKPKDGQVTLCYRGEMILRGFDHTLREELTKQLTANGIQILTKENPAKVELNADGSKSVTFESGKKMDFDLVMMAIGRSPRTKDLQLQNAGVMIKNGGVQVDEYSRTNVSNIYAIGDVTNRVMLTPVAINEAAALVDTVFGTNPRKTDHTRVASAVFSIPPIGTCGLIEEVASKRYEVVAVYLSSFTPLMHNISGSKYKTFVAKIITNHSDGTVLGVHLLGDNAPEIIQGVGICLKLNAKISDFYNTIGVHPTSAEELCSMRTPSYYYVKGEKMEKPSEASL
T1 sequence (P28593 whole entry): as the sequence (P28593 whole entry, looked up) above

SMILES: COc1cc([C@@H]2c3cc4c(cc3[C@H](O)[C@H]3COC(=O)[C@H]23)OCO4)cc(OC)c1OC [PODOFILOX]
- CC50 [1]: 0.07 µM

SMILES: C=CC(=O)/C=C/c1ccccc1Cl
- IC50 [2]: 3.7 µM
- IC50 [3]: 0.4 µM
- EC50 [4]: 68 µM
- EC50 [5]: 1.9 µM
- EC50 [6]: 12.5 µM
- EC50 [7]: 46.7 µM
- CC50 [1]: 1230 µM
- Activity [8]: Toxic
- T1/2 [9]: < 0.75 min
- IC50 [10]: 8 µM
- IC50 [11]: 2 µM
- IC50 [12]: 190 µM
- IC50 [13]: 18.5 µM
- IC50 [14]: 5 µM

SMILES: O=C(Cn1ccnc1[N+](=O)[O-])NCc1ccccc1 [BENZNIDAZOLE]
- EC50 [6]: 4.2 µM

SMILES: N=C(N)c1ccc(OCCCCCOc2ccc(C(=N)N)cc2)cc1 [PENTAMIDINE]
- EC50 [4]: 28.9 µM
- EC50 [5]: 0.0001 µM
- EC50 [6]: 4.2 µM

SMILES: O=C(/C=C/c1ccccc1Cl)CCN1CCOCC1
- T1/2 [9]: 2 min

SMILES: O=C(/C=C/c1ccccc1Cl)CCN1CCCCC1
- EC50 [4]: 13 µM
- EC50 [5]: 0.8 µM
- EC50 [6]: 11.8 µM
- EC50 [7]: 16.2 µM
- CC50 [1]: 7.3 µM
- T1/2 [9]: 7.5 min

SMILES: O=C1C=CC(c2ccccc2Cl)C1 (centres undefined)
- Activity [15]: inactive

SMILES: CN(C)CC(C)(C)C(=O)/C=C/c1ccccc1Cl
- Activity [16]: inactive

SMILES: CCN(CC)CCCC(C)Nc1ccnc2cc(Cl)ccc12 (centres undefined) [CHLOROQUINE]
- EC50 [7]: 0.0058 µM

SMILES: CN(C)CCC(=O)/C=C/c1ccccc1Cl
- EC50 [4]: 41.6 µM
- EC50 [5]: 1.8 µM
- EC50 [6]: 8.7 µM
- EC50 [7]: 27 µM
- CC50 [1]: 14.2 µM
- T1/2 [9]: 8.6 min
- inhibition [17]: 30%
- inhibition [18]: 70%
- Activity [19]: > 99%
- Activity [20]: > 99%

— ChEMBL document CHEMBL1140293, “Irreversible inactivation of trypanothione reductase by unsaturated Mannich bases: a divinyl ketone as key intermediate” (J Med Chem, 2005)
